# High-throughput results: PubChem, Johns Hopkins Ion Channel Center
# Sampled rows, rich in hits. Any-hit rate of the full collection: about 3.5%.
# RGS4 inh = inhibitors of human RGS4; 310,000 tested, 0.45% active; HEK293 M3R/RGS4 inducible, Fluo-4 calcium flux; active compounds read high; triggered by carbachol at its EC20; B-score at 10 µM; P49798;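 active = B-score, a plate-corrected calcium signal, over three deviations above library mean, with baseline fluorescence within five deviations of library mean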;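 note: RGS4 expression induced by doxycycline in cells with stable M3 receptor; B-score is computed from the integrated fluorescence ratio over baseline after carbachol; higher B-score means a larger calcium signal and so more RGS4 inhibition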
# Target sequence (P49798 whole entry, looked up): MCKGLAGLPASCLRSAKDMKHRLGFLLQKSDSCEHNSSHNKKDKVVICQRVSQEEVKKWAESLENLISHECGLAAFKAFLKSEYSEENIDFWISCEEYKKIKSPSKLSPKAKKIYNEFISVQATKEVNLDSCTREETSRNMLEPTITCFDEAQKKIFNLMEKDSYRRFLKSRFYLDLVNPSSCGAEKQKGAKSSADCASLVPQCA
# RGS4 pot = RGS4 potentiation or activation; HEK293 M3R/inducible RGS4, carbachol calcium flux Fluo4; active compounds read low; 310,000 tested, 0.92% active; B-score at 10 µM;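 active = B-score of the integrated calcium signal more than 4 SD below the library mean, with starting fluorescence not abnormally high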;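 note: negative B-score means reduced calcium response which marks RGS4 activation or potentiation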
#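 Assay system: Inducible-RGS4 HEK293 cells carrying M3 receptor | Schedule: Compound preincubation 20 min at room temperature before agonist | Signal: Kinetic calcium fluorescence imaging with Fluo4-AM dye, 2 µM | Read-out basis: B score from integrated fluorescence ratio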
# MrgX1 antagonist = human MrgX1 receptor antagonism, primary screen. Q96LB2. MRGX1-HEK293 calcium flux, Fluo-4, BAM8-22 antagonism; active compounds read low. B-score at 10 µM. 310,000 tested, 1.3% active;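 active = calcium-response B-score plate-corrected more than 3 library SD below zero, starting fluorescence within 5 deviations, no agonist response on first addition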;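 note: peak minus trough fluorescence over baseline after final BAM8-22 challenge near maximal dose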
# Target sequence (Q96LB2 whole entry, looked up): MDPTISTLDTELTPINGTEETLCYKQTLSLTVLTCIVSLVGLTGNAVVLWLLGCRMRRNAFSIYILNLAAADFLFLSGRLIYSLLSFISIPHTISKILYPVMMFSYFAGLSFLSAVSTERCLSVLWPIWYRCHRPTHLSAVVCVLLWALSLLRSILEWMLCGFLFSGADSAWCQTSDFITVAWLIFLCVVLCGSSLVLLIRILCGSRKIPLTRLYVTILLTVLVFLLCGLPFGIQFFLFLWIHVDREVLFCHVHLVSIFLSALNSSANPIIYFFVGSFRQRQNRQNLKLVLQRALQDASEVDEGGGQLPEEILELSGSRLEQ
# MrgX1 agonist = activates human MrgX1 receptor signaling; Q96LB2; MrgX1-HEK293 cells, Fluo-4 calcium fluorescence, agonist mode; active compounds read high; B-score at 10 µM; 310,000 tested, 0.44% active;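 active = calcium response B-score plate-corrected fluorescence ratio at least 3 library SD, with starting fluorescence B-score inside 5 SD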
#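 System: HEK293 cells stably expressing human MrgX1 receptor; Dosing: test compound in the initial addition of three; Schedule: overnight plating, then 30 min 37 °C plus 30 min room-temperature dye loading; Detection: kinetic calcium dye fluorescence, Fluo-4 NW; Controls: per-plate positive and negative controls for Z′ factor.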
# MrgX1 PAM = allosterically activates human MrgX1 receptor signaling | Q96LB2 | MrgX1-HEK293, Fluo-4 calcium flux, FDSS; active compounds read high | B-score at 10 µM | 310,000 tested, 0.63% active;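 active = plate-corrected calcium response at least 3 library SD above typical, normal starting fluorescence, not activating the receptor alone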;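 note: compound read alongside a low EC10 to EC30 dose of BAM8-22 agonist; peak minus trough fluorescence over baseline measured at the second addition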
# MrgX1 ag reconf = human MrgX1 agonism, re-confirmation screen; shares compounds with MrgX1 agonist; MrgX1-HEK293, Fluo-4 calcium fluorescence, FDSS; activation, % at 10 µM; 600 tested, 78% active; AID 602412;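 active = calcium signal rise, corrected for plate position, at least 3 library SD high, with starting brightness within 5 such deviations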
# HEK293 Ca flux = activity in parental HEK293 cells lacking MrgX1; Fluo-4 calcium fluorescence, FDSS; 4,000 tested, 2% active; fluorescence ratio F(max-min)/F0 at 10 µM; shares compounds with MrgX1 antagonist; AID 624111;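 active = duplicate-averaged calcium fluorescence ratio at least three times the standard deviation of buffer wells, a nonspecific response in parental cells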
# HEK293 Ca counter = counter-screen for MrgX1 allosteric activators: effect in parental HEK293 cells; AID 624114; fluorescence ratio F(max-min)/F0 at 10 µM; parental HEK293 calcium flux, Fluo-4 fluorescence ratio; active compounds read high; shares compounds with MrgX1 antagonist; 4,000 tested, 0.4% active;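 active = calcium fluorescence ratio, averaged over duplicates, at least 3 SD of the buffer-well ratio, meaning a nonspecific response in receptor-free cells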;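 note: untransfected parental HEK293 lacking MrgX1 used as counterscreen for MrgX1 allosteric activators; fluorescence change taken during the second addition on a kinetic imager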
# HEK293 Ca cntr2 = MrgX1 activator counter-screen hit in parental HEK293 cells | shares compounds with MrgX1 antagonist | Fluo-4 calcium fluorescence (FDSS); active compounds read high | fluorescence ratio F(max-min)/F0 at 10 µM | 4,000 tested, 8.7% active;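 active = calcium fluorescence ratio at least three times the spread of buffer wells, meaning a non-specific response in parental cells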
# Starred values were filed as active, the others as inactive; i = inactive; · = no result given.
SMILES,RGS4 inh,RGS4 pot,MrgX1 antagonist,MrgX1 agonist,MrgX1 PAM,MrgX1 ag reconf,HEK293 Ca flux,HEK293 Ca counter,HEK293 Ca cntr2
Cc1ccc(NC(=O)CN2c3cccc4cccc(c34)S2(=O)=O)cc1S(=O)(=O)N1CCOCC1,i,i,i,i,i,·,·,·,·
CCOC(=O)CNc1nc(-c2ccncc2)nc2ccccc12,·,·,i,56*,i,236%*,i,i,47*
COc1cc(C2C3=C(CCCC3=O)Nc3[nH]n(-c4ccccc4)c(=O)c32)ccc1O (stereo not drawn),·,·,i,i,i,·,·,·,·
COc1ccc(C/C(N)=N/OC(=O)CCc2ccccc2)cc1,i,i,i,i,i,·,·,·,·
COc1ccc(C(C(=O)NCC2CCCO2)N(C(=O)c2snc(C(N)=O)c2N)c2ccc(C)cc2)cc1OC (stereo not drawn),i,i,·,·,·,·,·,·,·
Cc1[nH]c2ccccc2c1-c1nc(N)sc1C,i,i,i,38*,i,i,i,i,i
COC(=O)c1ccc(NC(=O)CSc2nccn2CCc2ccccc2)cc1,i,i,i,i,i,·,·,·,·
Cc1occc1-c1nnc(SCC(=O)N2CCc3ccccc32)o1,i,i,i,37*,i,207%*,i,i,i
Cc1ccc(CNC(=O)Nc2ccccc2)c(C)c1,i,i,i,i,i,·,·,·,·
Fc1cccc(NCCc2c[nH]c3ccccc23)n1,i,i,i,28*,i,116%*,i,i,i
Cc1ccc(C(=O)NNC(=S)NC(=O)c2ccc(Cl)cc2)cc1,i,i,i,132*,i,747%*,i,i,138*
C=CCNC(=O)c1ccc(N(Cc2ccc(Cl)cc2)S(C)(=O)=O)cc1,i,i,i,i,i,·,·,·,·
O=C(/C=C/c1ccccc1)NC(=S)NNC(=O)Cc1cccs1,i,i,i,71*,i,262%*,i,i,73*
COc1ccc(/C=C/C(=O)Nc2nc(C)c(C(=O)N(C)C)s2)cc1OC,i,i,i,i,i,·,·,·,·
OC(c1cc(-c2ccc(Cl)cc2)nc2ccccc12)C1CCCCN1 (stereo not drawn),i,i,i,i,i,·,·,·,·
CCOC(=O)N1CCN(S(=O)(=O)c2ccc(C(=O)N(CCCN(C)C)c3nc4ccc(Cl)cc4s3)cc2)CC1,i,i,i,i,i,·,·,·,·
Cc1c(C(O)CN2CCN(Cc3ccc4c(c3)OCO4)CC2)c2ccccc2n1C (stereo not drawn),i,i,i,33*,i,i,i,i,i
CCCOc1ccc(C(=O)NNC(=S)NC(=O)c2cccs2)cc1,i,-8.6*,i,110*,i,496%*,i,i,104*
Nc1ncnc2c1ncn2C1OC(C(=O)NC2CC2)C(O)C1O (stereo not drawn),·,·,i,30*,i,100%*,i,i,i
O=C(C#Cc1ccccc1)c1ccco1,i,i,i,44*,i,240%*,i,i,i
N#Cc1ccc(-c2cccnc2)nc1SCC(=O)c1ccccc1,i,i,i,30*,i,197%*,i,i,i
O=C(CCc1ccccc1O)N/N=C/c1ccc(Sc2cccc3cccnc23)o1,i,i,i,i,i,·,·,·,·
O=C(CSCc1ccccc1)Nc1ccc2c(c1)OCO2,i,i,i,i,i,·,·,·,·
Cc1onc(-c2ccccc2)c1C(=O)NNC(=S)NC(=O)c1ccc(Br)cc1,i,i,i,86*,i,705%*,i,i,138*
COc1ccc(NC(=O)CCn2cccc2)c(OC)c1,i,i,i,i,i,·,·,·,·
SMILES,RGS4 inh,RGS4 pot,MrgX1 antagonist,MrgX1 agonist,MrgX1 PAM,MrgX1 ag reconf,HEK293 Ca flux,HEK293 Ca counter,HEK293 Ca cntr2
COc1ccc(/C(O)=C/c2nc3ccc(C(=O)NCCc4cccc(C)c4)cc3[nH]c2=O)cc1OC,i,i,i,28*,i,i,i,i,i
Cc1ccc(CNC(=O)c2ccc(Cn3nc(C)c(Cl)c3C)o2)cc1,i,i,i,i,i,·,·,·,·
Cc1ccc(C2C(C#N)=C(N)Oc3n[nH]c(-c4cccnc4)c32)o1 (stereo not drawn),i,i,i,36*,i,167%*,i,i,i
Cc1cc(C)n2nc(C)c(-c3ccccc3)c2n1,i,i,i,i,i,·,·,·,·
CCN(CC)S(=O)(=O)c1cccc(-c2nnc(SCC(=O)NC3CCCCCCC3)n2N)c1,i,i,i,i,i,·,·,·,·
Cn1cc(S(=O)(=O)CC(=O)Nc2ccc3c(c2)OCCO3)c2ccccc21,i,i,i,i,i,·,·,·,·
CCOC(=O)c1ccc(NC(=S)N2CCSC2c2ccc(OC)cc2)cc1 (stereo not drawn),i,i,i,i,i,·,·,·,·
Cc1cc(C)c2c(=O)n(CC(=O)NC3CCCC3)sc2n1,i,i,i,29*,i,183%*,i,i,i
COc1ccc(N2C(=O)C3C(C2=O)C(C(=O)c2ccc(Cl)cc2)N2CCCC32)cc1 (stereo not drawn),i,i,i,72*,i,i,i,i,i
O=c1c2c(-c3ccccc3)csc2ncn1/N=C/c1cccc([N+](=O)[O-])c1O,i,i,i,71*,i,315%*,i,i,76*
O=C(NCc1ccco1)C1CC(c2ccc(C(F)(F)F)cc2)=NO1 (stereo not drawn),i,i,i,i,i,·,·,·,·
ClCc1nc2ccccc2c2ccccc12,i,i,i,44*,i,88%*,i,i,i
CCOc1ccc(CN2CCN(S(=O)(=O)c3ccc(NC(C)=O)cc3)CC2)cc1,i,i,i,i,i,·,·,·,·
Cc1cc(=O)oc2ccc(OCC(=O)N3CCC(C)CC3)cc12,i,i,i,28*,i,215%*,i,i,i
CCCn1[nH]cc(SC)c(=O)c1=O,i,i,i,i,i,·,·,·,·
CCN(CC)c1ncnc2c1[nH]c1ccccc12,i,i,i,28*,i,125%*,i,i,i
